Shown are actives, neighbours in structure and some others; about 1.3% of the full set was active somewhere.
PAX8 inh HTS: inhibitors of PAX8 transcriptional activity in RMG-I cells | RMG-I TPO-luciferase reporter, SteadyGlo, 24 h | inhibition, % at 12.6 µM | actives 1.2% (n = 360,000);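 active means mean replicate inhibition at least 60% with every replicate also reaching 60%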;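 further: luciferase light reporting Pax8 driven TPO promoter activity; plate controls were median of neutral control wells for no effect and mitoxantrone controls for full effect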
RAD52 inh: inhibitors of human RAD52 DNA annealing; inhibition, % at 18.7 µM; recombinant RAD52 DNA annealing, FRET fluorescence; actives 0.46% (n = 360,000); AID 651710; P43351;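 active means every replicate showing at least 50% inhibition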
FN deposition inh: fibronectin deposition inhibition | AH1F fibroblasts, Alexa488-fibronectin deposition fluorescence, overnight | inhibition, % at 12.6 µM | actives 0.086% (n = 350,000) | AID 743247;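 active means mean inhibition across replicates of 30% or more, regardless of how many single replicates reach that level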;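 further: positive control wells lacked labelled fibronectin entirely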
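material = AH1F fibroblast monolayer depositing Alexa488-labelled fibronectin into matrix | amount = 10000 AH1F cells/well | buffer or medium = DMEM plus 2% serum, read in PBS | incubation = 1 h cell adhesion before compound, then overnight fibronectin incubation | detection = fluorescence at 485 nm excitation, 525 nm emission | evaluation = percent inhibition as loss of matrix-bound fibronectin fluorescence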
RAD54 inh: RAD54 (human) branch migration inhibition; Q92698; RAD54 Holliday junction branch migration, FAM/BHQ fluorescence; inhibition, % at 10.4 µM; actives 0.14% (n = 360,000); AID 602329;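 active means mean normalized replicate activity at least 40 and at least half of replicates scoring 40 or more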;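 further: 0% = median of neutral control wells and 100% = median of positive control wells; inhibitors cause a drop in the FAM fluorescence signal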
Target sequence (Q92698 whole entry, looked up): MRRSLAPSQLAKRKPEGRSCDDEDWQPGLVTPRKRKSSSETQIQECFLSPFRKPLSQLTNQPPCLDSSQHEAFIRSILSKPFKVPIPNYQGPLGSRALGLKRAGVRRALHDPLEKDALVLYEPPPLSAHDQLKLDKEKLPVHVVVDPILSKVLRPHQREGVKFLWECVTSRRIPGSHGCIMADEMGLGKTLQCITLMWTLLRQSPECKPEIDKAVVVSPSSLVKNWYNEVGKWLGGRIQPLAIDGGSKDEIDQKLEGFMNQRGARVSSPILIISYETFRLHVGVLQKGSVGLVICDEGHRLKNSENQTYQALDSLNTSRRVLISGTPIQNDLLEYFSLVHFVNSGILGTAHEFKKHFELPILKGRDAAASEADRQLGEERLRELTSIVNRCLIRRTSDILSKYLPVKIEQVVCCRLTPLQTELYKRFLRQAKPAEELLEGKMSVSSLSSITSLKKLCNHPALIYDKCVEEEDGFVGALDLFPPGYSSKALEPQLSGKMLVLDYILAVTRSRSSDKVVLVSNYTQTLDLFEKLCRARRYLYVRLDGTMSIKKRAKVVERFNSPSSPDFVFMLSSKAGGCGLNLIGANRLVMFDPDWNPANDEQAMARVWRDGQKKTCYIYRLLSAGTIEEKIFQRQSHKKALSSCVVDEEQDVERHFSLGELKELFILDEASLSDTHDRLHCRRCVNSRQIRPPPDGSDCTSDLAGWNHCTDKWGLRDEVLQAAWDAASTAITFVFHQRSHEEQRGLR
Active calls of the source: *; i = inactive; . = no result given; ! = not active in a repeat.

SMILES	PAX8 inh HTS	RAD52 inh	FN deposition inh	RAD54 inh
CN(C)CCCNc1nc2cc(-c3ccn[nH]3)sc2c(=O)n1C	-11.3	42.6	-6.5	29.2
C=CCC[C@H](Cc1ccc(F)cc1)C(=O)OC[C@H](Cc1c[nH]c2ccccc12)NC(=O)[C@H](CC=C)CC(=O)N(CCO)Cc1ccccc1	97.4*	-5.8	0.8	2.4
C[C@@H]1CN([C@@H](C)CO)C(=O)c2cccc(NC(=O)c3nc4ccccc4s3)c2O[C@@H]1CN(C)S(=O)(=O)c1ccc(Cl)cc1	26.9	3.9	4.7	-0.7
C1=C2C[N+]3(CCCC3)CC2Cc2ccc3ccccc3c21 (centres undefined)	.	23.2	.	54.1*
CCC/C=C/c1ccc(CN2C(C)C(=O)N(Cc3cn(CCC4OCCCO4)nn3)CCS2(=O)=O)cc1 (centres undefined)	81.0*	-1.5	0.7	4.2
CC(C)NC(=O)Nc1ccc2c(c1)C(=O)N([C@@H](C)CO)C[C@@H](C)[C@@H](CN(C)Cc1ccc(Cl)c(Cl)c1)OCCCC[C@@H](C)O2	22.0	16.4	-8.0	0.9
CSc1cccc(NC(=O)CN(c2ccccc2)S(=O)(=O)N(C)C)c1	.	.	-4.3	-1.0
COc1ccc([Si](C)(C)[C@H]2[C@H](CCn3cc(CCO)nn3)O[C@@]3(C(=O)N(Cc4cccc(N5CCOC5=O)c4)c4ccccc43)[C@@H]2C)cc1	83.4*	11.2	.	-0.8
COC(=O)C1=C(C)N(C)C(=NCc2ccccc2C(F)(F)F)NC1c1ccc(C(F)(F)F)cc1 (centres undefined)	-4.2	-13.1	3.7	.
CN1[C@H](C(=O)N2CCc3ccccc3C2)[C@@H](CO)[C@@H]2Cn3c(ccc(-c4ccccc4)c3=O)[C@@H]21	67.6*	-5.4	.	-5.2
CC(C)n1nc(C(=O)Nc2nnc(C3CC3)s2)c2ccccc2c1=O	8.8	-8.4	.	.
COc1ccc(S(=O)(=O)Nc2ccc3c(c2)C(=O)N([C@@H](C)CO)C[C@@H](C)[C@@H](CN(C)S(=O)(=O)c2ccc(Cl)cc2)OCCCC[C@@H](C)O3)cc1	68.8*	-0.9	7.3	3.3
Cc1ccc(S(=O)(=O)N(C)C[C@@H]2Oc3c(NC(=O)c4ccc(-c5nccs5)cc4)cccc3C(=O)N([C@@H](C)CO)C[C@@H]2C)cc1	94.8*	13.9	.	-4.0
Cc1ccc(Nc2nc3ccccc3c(=O)s2)cc1	-8.8	10.5	-14.6	.
O=C(NCCN1CCOCC1)c1ccc2c(c1)N(Cc1ccc(F)cc1)C(=O)c1ccccc1S2(=O)=O	9.9	0.2	-4.9	-2.7
Cc1cccc(S(=O)(=O)N2CCCCN3[C@H](C2)[C@H](c2ccc(-c4ccccc4)cc2)[C@@H]3CO)c1	20.2	-20.3	.	4.7
COc1ccc2c3c([nH]c2c1)[C@@H](CO)N(C(=O)Nc1cccc(F)c1)CC31CCN(S(=O)(=O)c2cccc(C)c2)CC1	95.9*	-3.4	6.8	.
COc1ccc(CN(C)C[C@H]2OCCCC[C@@H](C)Oc3ccc(NS(=O)(=O)c4ccc(Cl)cc4)cc3C(=O)N([C@@H](C)CO)C[C@@H]2C)cc1	18.9	50.6*	-12.4	-3.9
C/C=C/c1ccc(C2[C@@H]3CN(C(=O)c4ccc5c(c4)OCO5)C[C@H]2N3)cc1 (some centres undefined)	-1.8	-2.4	-8.8	.
Cc1ccc(S(=O)(=O)Nc2ccc3c(c2)C(=O)N([C@@H](C)CO)C[C@H](C)[C@@H](CN(C)S(=O)(=O)c2ccc(C)cc2)OCCCC[C@H](C)O3)cc1	61.1*	-31.7	-7.0	-2.2
CN1c2ccc(-c3ccccc3)cc2[C@H]2[C@H](CCN2C(=O)NC2CCCCC2)[C@@H]1CO	89.3*	40.3	-6.5	.
Cc1ccccc1OCc1nnc(SCc2cc(=O)[nH]c3ccccc23)n1-c1ccccc1	70.7*	-19.3	-5.5	3.0
C[C@H](CO)N1C[C@H](C)[C@@H](CN(C)C(=O)Nc2cccc3ccccc23)OCCCC[C@H](C)Oc2ccc(NS(=O)(=O)c3ccc(Cl)cc3)cc2C1=O	42.5	-11.6	-15.9	-2.4
Nc1ccc2ncccc2c1N	-16.0	.	-11.8	9.4
Cc1ccc(S(=O)(=O)Nc2ccc3c(c2)C(=O)N([C@@H](C)CO)C[C@H](C)[C@@H](CN(C)C(=O)Nc2ccc(C(F)(F)F)cc2)OCCCC[C@H](C)O3)cc1	78.9*	-10.7	-5.6	1.7
SMILES	PAX8 inh HTS	RAD52 inh	FN deposition inh	RAD54 inh
C[C@H](CO)N1C[C@H](C)[C@@H](CN(C)C(=O)Nc2ccc(C(F)(F)F)cc2)OCCCC[C@H](C)Oc2ccc(NS(=O)(=O)c3cccs3)cc2C1=O	65.0*	-32.2	.	-18.5
COc1ccccc1C#Cc1ccc([C@@H]2[C@@H](CO)N(C(=O)C3CCCCC3)[C@H]2C#N)cc1	85.0*	-18.4	-5.2	-16.3
O=C(Nc1ccc(Cl)cc1)N1[C@@H]2CNC[C@H]1C2c1ccc(-c2ccccc2)cc1 (some centres undefined)	-14.1	57.6*!	-9.9	.
CCCCNC(=S)NCC(c1ccccc1)c1c[nH]c2ccccc12 (centres undefined)	9.0	-20.1	7.9	-5.8
O=C(Nc1ccc(C(F)(F)F)cc1)N1[C@@H]2CNC[C@H]1C2c1ccc(-c2ccccc2)cc1 (some centres undefined)	-7.5	18.6	-2.1	.
CC(C)NC(=S)Nc1ccc2[nH]c(=O)[nH]c2c1	14.2	8.6	11.0	.
C=C[C@H]1C(O[C@@H]2O[C@H](CO)[C@@H](O)[C@H](O)[C@H]2O)OC=C2C(=O)N3CCc4cc(OC)c(O)cc4[C@H]3C[C@H]21 (some centres undefined)	.	-4.5	.	-7.6
C[C@@H]1CCCCO[C@H](CN(C)S(=O)(=O)c2ccc(Cl)cc2)[C@@H](C)CN([C@@H](C)CO)C(=O)c2cc(NS(=O)(=O)c3ccc(Cl)cc3)ccc2O1	68.3*	-3.1	4.9	.
COc1ccccc1S(=O)(=O)N1CC[C@H]2[C@@H](CO)N(C)c3ccc(-c4ccc(C#N)cc4)cc3[C@H]21	106.6*	.	13.1	2.1
C[C@H](CO)N1C[C@H](C)[C@@H](CN(C)Cc2ccc(C(F)(F)F)cc2)OCCCC[C@H](C)Oc2ccc(NC(=O)Nc3ccc4c(c3)OCO4)cc2C1=O	59.8	14.1	.	0.2
COc1ccc2ccc3cccc[n+]3c2c1	-6.6	9.9	-12.5	50.5*
C[C@@H]1CCCCO[C@@H](CN(C)S(=O)(=O)c2ccc(Cl)cc2)[C@H](C)CN([C@@H](C)CO)C(=O)c2cc(NS(=O)(=O)c3ccc(Cl)cc3)ccc2O1	77.7*	.	2.3	-15.8
C[C@@H]1CCCCO[C@H](CN(C)Cc2ccc3c(c2)OCO3)[C@@H](C)CN([C@@H](C)CO)C(=O)c2cc(NS(=O)(=O)c3ccc(Cl)cc3)ccc2O1	114.0*	61.5*	10.3	-1.3
CN1CCN(C2Cc3ccccc3Sc3cc(C(F)(F)F)ccc32)CC1 (centres undefined)	20.8	36.1	-8.0	.
O=S(=O)(c1ccc(F)cc1)N1CCCCN2[C@H](C1)[C@H](c1ccc(-c3ccccc3F)cc1)[C@@H]2CO	11.3	12.8	.	4.4
CCOc1ccc(C(=O)NCc2ccccc2)cc1Br	79.0*	-2.6	-8.3	8.8
CCN(C(=O)CSc1nc(N)cc(N)n1)C1CCS(=O)(=O)C1 (centres undefined)	3.7	0.4	1.1	-9.2
COc1ccccc1N1CCN(C(=O)CSc2nc(N)cc(=O)[nH]2)CC1	.	.	-4.1	9.2
COc1ccc(S(=O)(=O)N(C)C[C@H]2Oc3cc(C#CC4CCCC4)ccc3S(=O)(=O)N([C@@H](C)CO)C[C@@H]2C)cc1	89.7*	-16.4	-8.2	2.0
Cc1cccn2c(=O)c3cc(C(=O)NCCN4CCOCC4)n(C)c3nc12	.	-37.4	2.0	16.4
CC(Oc1ccc(Br)cc1)C(=O)Nc1ccncc1 (centres undefined)	-8.1	-14.6	5.6	.

Screens (PubChem BioAssay)
